Laboratory results: ChEMBL document CHEMBL1255283, “Comparative efficacies of rifaximin and vancomycin for treatment of Clostridium difficile-associated diarrhea and prevention of disease recurrence in hamsters” (2008)
The source made the active and inactive calls. The calls are words filed in the database; no cut-off is given here.

Tests used:
Clostridioides difficile [1] = test: Antibacterial activity against Clostridium difficile VPI 10463 infected in golden syrian hamster assessed as survival of the […] at 25 mg/kg/day administered 24 hrs after infection for 5 days measured after 28 days; format: functional, organism-based
How it was run: (§1)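 Relapse study: hamsters given clindamycin phosphate 10 mg/kg sc on day 0 and infected with VPI 10463 by gavage on day 1. Daily oral rifaximin by gavage in SDS/phosphate buffer vehicle on days 2–6. Animals followed about one month for recurrence, with Kaplan-Meier survival. Body weight tracked over time as % of initial weight.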

Clostridioides difficile [2] = test: Antibacterial activity against Clostridium difficile VPI 10463 infected in golden syrian hamster assessed as body weight loss at 25 mg/kg/day for 5 days measured after 7 days relative to initial body weight; format: functional
How it was run: (§2)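 Prevention design in hamsters (n = 10/group): clindamycin phosphate 10 mg/kg sc on day 0, oral gavage infection with C. difficile VPI 10463 on day 1. Rifaximin suspended in 0.1 M phosphate buffer pH 7.4 plus 4.5‰ SDS, given by gavage once daily from day 1 for 5 doses; vehicle and uninfected controls. Survivors sacrificed day 7. Weight change is % of initial body weight; non-survivors excluded.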

Clostridioides difficile [3] = test: Antibacterial activity against Clostridium difficile VPI 10463 infected in golden syrian hamster assessed as survival of the […] at 100 mg/kg/day for 5 days measured after 7 days; format: functional; how it was run: as §2
Clostridioides difficile [4] = test: Antibacterial activity against Clostridium difficile VPI 10463 infected in golden syrian hamster assessed as survival of the […] at 50 mg/kg/day administered 24 hrs after infection for 5 days measured after 7 days; format: functional, organism-based
How it was run: (§3)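 Treatment design in hamsters (10/group per cohort): clindamycin phosphate 10 mg/kg sc on day 0, gavage infection with VPI 10463 on day 1. Oral rifaximin, suspended in phosphate buffer pH 7.4 with 4.5‰ SDS, given daily by gavage from day 2 for five doses. Survival read at day 7, with Kaplan-Meier and log-rank analysis.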

Clostridioides difficile [5] = test: Antibacterial activity against Clostridium difficile VPI 10463 infected in golden syrian hamster assessed as body weight loss at 100 mg/kg/day for 5 days measured after 7 days relative to initial body weight; format: functional; how it was run: as §2
Clostridioides difficile [6] = test: Antibacterial activity against Clostridium difficile VPI 10463 infected in golden syrian hamster assessed as body weight gain at 100 mg/kg/day for 5 days relative to initial body weight; format: functional; how it was run: as §1
Clostridioides difficile [7] = test: Antibacterial activity against Clostridium difficile VPI 10463 infected in golden syrian hamster assessed as body weight loss at 50 mg/kg/day for 5 days measured after 7 days relative to initial body weight; format: functional; how it was run: as §2
Clostridioides difficile [8] = test: Antibacterial activity against Clostridium difficile VPI 10463 infected in golden syrian hamster assessed as survival of the […] at 50 mg/kg/day for 5 days measured after 7 days; format: functional; how it was run: as §2
Clostridioides difficile [9] = test: Antibacterial activity against Clostridium difficile VPI 10463 infected in golden syrian hamster assessed as survival of the […] at 50 mg/kg/day administered 24 hrs after infection for 5 days measured after 28 days; format: functional, organism-based; how it was run: as §1
Clostridioides difficile [10] = test: Antibacterial activity against Clostridium difficile VPI 10463 infected in golden syrian hamster assessed as survival of the […] at 100 mg/kg/day administered 24 hrs after infection for 5 days measured after 7 days; format: functional, organism-based; how it was run: as §3
Clostridioides difficile [11] = test: Antibacterial activity against Clostridium difficile VPI 10463 infected in golden syrian hamster assessed as survival of the […] at 100 mg/kg/day administered 24 hrs after infection for 5 days measured after 28 days; format: functional; how it was run: as §1
Clostridioides difficile [12] = test: Antibacterial activity against Clostridium difficile VPI 10463 infected in golden syrian hamster assessed as survival of the […] at 25 mg/kg/day administered 24 hrs after infection for 5 days measured after 7 days; format: functional; how it was run: as §3

CO[C@H]1/C=C/O[C@@]2(C)Oc3c(C)c(O)c4c(O)c(c5c(nc6cc(C)ccn65)c4c3C2=O)NC(=O)/C(C)=C\C=C\[C@H](C)[C@H](O)[C@@H](C)[C@@H](O)[C@@H](C)[C@H](OC(C)=O)[C@@H]1C [RIFAXIMIN]
Activity (Clostridioides difficile [1]): Active
Activity (Clostridioides difficile [2]): -8.4%
survival at 100 mg/kg/day (Clostridioides difficile [3]): 80%
Activity (Clostridioides difficile [4]): Active
Activity (Clostridioides difficile [5]): -8.1%
Activity (Clostridioides difficile [6]): 16.7%
Activity (Clostridioides difficile [7]): -7.9%
survival at 50 mg/kg/day (Clostridioides difficile [8]): 70%
Activity (Clostridioides difficile [9]): Active
Activity (Clostridioides difficile [10]): Active
survival at 100 mg/kg/day (Clostridioides difficile [11]): 100%

CN[C@H](CC(C)C)C(=O)N[C@H]1C(=O)N[C@@H](CC(N)=O)C(=O)N[C@H]2C(=O)N[C@H]3C(=O)N[C@H](C(=O)N[C@H](C(=O)O)c4cc(O)cc(O)c4-c4cc3ccc4O)[C@H](O)c3ccc(c(Cl)c3)Oc3cc2cc(c3O[C@@H]2O[C@H](CO)[C@@H](O)[C@H](O)[C@H]2O[C@H]2C[C@](C)(N)[C@H](O)[C@H](C)O2)Oc2ccc(cc2Cl)[C@H]1O [VANCOMYCIN]
Activity (Clostridioides difficile [1]): Active
Activity (Clostridioides difficile [4]): Active
survival at 25 mg/kg/day (Clostridioides difficile [12]): 80%
Activity (Clostridioides difficile [7]): -6.6%
survival at 50 mg/kg/day (Clostridioides difficile [8]): 70%
Activity (Clostridioides difficile [9]): Active
survival at 100 mg/kg/day (Clostridioides difficile [11]): 25%
